Assay results published in ChEMBL document CHEMBL1764958, “Synthesis and biological evaluation of 3,7-diazabicyclo[4.3.0]nonan-8-ones as potential nootropic and analgesic drugs” (2011).
Calls of active or inactive are those of the source. No cut-off for these calls is given here.

Tests used:
Mus musculus [1] = assay: Antiamnesic activity in ip dosed mouse assessed as reversal of scopolamine-induced amnesia after 20 mins by passive-avoidance test; type: functional; details: for minimal effective dose: Mus musculus, ip, 20 min, read-out: MED
Mus musculus [2] = assay: Antiamnesic activity in mouse assessed as reversal of scopolamine-induced amnesia at 10 mg/kg, ip after 20 mins by passive-avoidance test; type: functional, organism-based; parameters: dose 10 mg/kg
Procedure, shortened: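 Mice; compounds dissolved in saline, given ip 20 min before the training session of the passive-avoidance test. Scopolamine injected immediately after punishment. Doses tested up to 10 mg/kg; activity read as reversal of scopolamine-induced amnesia at retention. Each value is the mean of 8-18 mice, compared against scopolamine-treated mice.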

Rattus norvegicus [3] = assay: Antihyperalgesic activity in rat assessed as reversal of oxaliplatin-induced mechanical hyperalgesia at 10 mg.kg, ip by paw pressure test; type: functional, organism-based
Procedure, shortened: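 Rats received oxaliplatin 2.4 mg/kg ip on 5 consecutive days each week, for 15 injections totalling 36 mg/kg. Mechanical hyperalgesia was then measured by the paw-pressure test after a single ip dose of 10 mg/kg. Pregabalin 30 mg/kg po served as reference.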

Rattus norvegicus [4] = assay: Antihyperalgesic activity in rat assessed as reversal of oxaliplatin-induced mechanical hyperalgesia at 50 to 100 mg.kg, iv by paw pressure test; type: functional
Mus musculus [5] = species on record: Mus musculus; assay: Antihyperalgesic activity against streptozotocin-induced thermal hyperalgesia in mouse diabetic neuropathy model assessed as licking latency time after 15 mins by hot plate test (reference value: 9.4 +/- 1.3 sec)
Mus musculus [6] = species on record: Mus musculus; assay: Antihyperalgesic activity against streptozotocin-induced thermal hyperalgesia in mouse diabetic neuropathy model assessed as licking latency time after 60 mins by hot plate test (reference value: 10.4 +/- 1.2 sec)
Mus musculus [7] = species on record: Mus musculus; assay: Antihyperalgesic activity against thermal hyperalgesia in saline treated mouse diabetic neuropathy model assessed as licking latency time after 60 mins by hot plate test (reference value: 18.4 +/- 1.6 sec)
Mus musculus [8] = species on record: Mus musculus; assay: Antihyperalgesic activity against thermal hyperalgesia in saline treated mouse diabetic neuropathy model assessed as licking latency time after 15 mins by hot plate test (reference value: 18.1 +/- 1.1 sec)
Mus musculus [9] = species on record: Mus musculus; assay: Antihyperalgesic activity against streptozotocin-induced thermal hyperalgesia in mouse diabetic neuropathy model assessed as licking latency time after 30 mins by hot plate test (reference value: 10.1 +/- 0.8 sec)
Mus musculus [10] = species on record: Mus musculus; assay: Antihyperalgesic activity against thermal hyperalgesia in saline treated mouse diabetic neuropathy model assessed as licking latency time after 30 mins by hot plate test (reference value: 18 +/- 1.5 sec)
Mus musculus [11] = species on record: Mus musculus; assay: Antihyperalgesic activity against thermal hyperalgesia in saline treated mouse diabetic neuropathy model assessed as licking latency time after 45 mins by hot plate test (reference value: 17.8 +/- 1.5 sec)
Mus musculus [12] = species on record: Mus musculus; assay: Antihyperalgesic activity against streptozotocin-induced thermal hyperalgesia in mouse diabetic neuropathy model assessed as licking latency time after 45 mins by hot plate test (reference value: 9.3 +/- 1.2 sec)

## CC(=O)NC1CCN(S(=O)(=O)C(C)C)CC1
Mus musculus [1]
  minimal effective dose: 1 mg/kg

## CC(=O)NC1CCN(C(=O)c2ccccc2)CC1
Mus musculus [1]
  minimal effective dose: 10 mg/kg

## CC(C)S(=O)(=O)N1CC[C@@H]2NC(=O)C[C@@H]2C1
Mus musculus [2]
  Activity: inactive

## O=C1CC2CN(S(=O)(=O)c3ccc(F)cc3)CCC2N1 (racemic; form 1)
Rattus norvegicus [3]
  Activity: Active

## O=C1CC2CN(S(=O)(=O)c3ccc(F)cc3)CCC2N1 (racemic; form 2)
Rattus norvegicus [3]
  Activity: Active

## O=C1C[C@@H]2CN(S(=O)(=O)c3ccc(F)cc3)CC[C@@H]2N1 (relative stereo)
Mus musculus [1]
  MED: 0.1 mg/kg

## O=C1C[C@@H]2CN(C(=O)c3ccccc3)CC[C@@H]2N1 (relative stereo)
Mus musculus [1]
  minimal effective dose: 3 mg/kg

## O=C1C[C@H]2CN(S(=O)(=O)c3ccc(F)cc3)CC[C@@H]2N1 (relative stereo)
Mus musculus [1]
  MED: 1 mg/kg

## O=C1C[C@H]2CN(C(=O)c3ccccc3)CC[C@@H]2N1 (relative stereo)
Mus musculus [1]
  minimal effective dose: 3 mg/kg

## CC(C)S(=O)(=O)N1CC[C@@H]2NC(=O)C[C@H]2C1 (relative stereo)
Mus musculus [1]
  minimal effective dose: 10 mg/kg

## O=C1C[C@@H]2CN(S(=O)(=O)c3ccc(F)cc3)CC[C@@H]2N1 (stereo in doubt; (+)-4)
Rattus norvegicus [4]
  Activity: 75%

## O=C1C[C@@H]2CN(S(=O)(=O)c3ccc(F)cc3)CC[C@@H]2N1 (stereo in doubt; (-)-4)
Mus musculus [1]
  minimal effective dose: 0.1 mg/kg

## O=C1C[C@H]2CN(S(=O)(=O)c3ccc(F)cc3)CC[C@@H]2N1 (stereo in doubt; (-)-7)
Mus musculus [1]
  minimal effective dose: 1 mg/kg

## O=C1O[C@H]([C@@H](O)CO)C(O)=C1O [ASCORBIC ACID]
Rattus norvegicus [4]
  Activity: 50%

## O=C(O)CCCCC1CCSS1 (stereo not drawn) [LIPOIC ACID, ALPHA]
Rattus norvegicus [4]
  Activity: 50%

## NC(=O)CN1CCCC1=O [PIRACETAM]
Mus musculus [1]
  minimal effective dose: 30 mg/kg

## CC(=O)NC1CCN(S(=O)(=O)c2ccc(F)cc2)CC1 [SAPUNIFIRAM]
Mus musculus [5]
  Time: 15.6 s
Mus musculus [6]
  Time: 11.2 s
Mus musculus [7]
  Time: 15.6 s
Mus musculus [8]
  Time: 16.5 s
Mus musculus [9]
  Time: 12.4 s
Mus musculus [10]
  Time: 15.7 s
Mus musculus [11]
  Time: 16.3 s
Mus musculus [12]
  Time: 10.4 s
Rattus norvegicus [3]
  Activity: inactive
Mus musculus [1]
  minimal effective dose: 0.01 mg/kg
